Results on 13 molecules are retold here after PubChem BioAssay.

The nature of test [1]: inhibitors of TNFa-induced NFkB p65 translocation, primary screen, imaging, HUVEC, MLSMR starter and 10KST1 sets (AID 438;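 active = inhibition above 20% together with a positive visual image hit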;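 also: compound added about 3h40 before a 20 min TNFalpha stimulation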;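 as to inhibition: signal is the nuclear over cytoplasmic p65 intensity ratio per well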). Particulars: HUVEC TNFa-induced p65 nuclear translocation; cell count: measured here: nuclei count (cytotoxicity indicator), at 2.08 µM; inhibition: at 2 µM, stronger effect = higher value, 0% TNFa-plus-vehicle, 100% no-TNFa wells.
Test [2] in a line: inhibitors of E-selectin induction by TNFa, primary screen, imaging, HUVEC, immunofluorescence, MLSMR starter and 10KST1 sets (AID 487).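 As to inhibition: signal is fraction of cell area covered by stained E-selectin grains.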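 As to nuclei count: 100% = median nuclei count of all wells on the same plate.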 Particulars: HUVEC TNFalpha-induced E-selectin immunofluorescence imaging, at 2 µM; inhibition: stronger effect = higher value; nuclei count: measured here: cell number, toxicity.
A short description of test [3]: DUSP6 inhibitors restoring Erk phosphorylation by chemical complementation, primary imaging in DUSP6-transfected HeLa (AID 609;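 active = compounds giving at least 50% inhibition in the cell-based MKP-3 phosphatase rescue imaging test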;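 as to inhibition: phospho-Erk level distribution per well compared with pooled transfected vehicle control wells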). Particulars: HeLa MKP-3 transfected, phospho-Erk imaging KS statistic, at 10 µM, cells stimulated with TPA for 15 min.
Test [4] has as its target Dual specificity protein phosphatase 6 (Homo sapiens) (UniProt Q16828). The description is as above. Particulars: HeLa MKP-3 transfected, phospho-Erk imaging KS statistic; at 10 µM; stronger effect = higher value; cells stimulated with TPA for 15 min.
In test [5] the target is Voltage-gated potassium channel subunit beta-2 (Rattus norvegicus) (UniProt P62483). Kind of test: KvBeta enzyme negative modulators, primary screen, biochemical, NADPH fluorescence (AID 622;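 active = fluorescence slope higher than the sample average by over 3 SD, cut at about -0.22 in these data, passing the limit was not always enough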;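 also: slope of raw intensity against log time taken from 70 to 1610 s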). Particulars: recombinant KvBeta, 4-cyanobenzaldehyde reduction, at 10 µM, stronger effect = higher value.
Voltage-gated potassium channel subunit beta-2 (Rattus norvegicus), sequence (P62483 whole entry, looked up): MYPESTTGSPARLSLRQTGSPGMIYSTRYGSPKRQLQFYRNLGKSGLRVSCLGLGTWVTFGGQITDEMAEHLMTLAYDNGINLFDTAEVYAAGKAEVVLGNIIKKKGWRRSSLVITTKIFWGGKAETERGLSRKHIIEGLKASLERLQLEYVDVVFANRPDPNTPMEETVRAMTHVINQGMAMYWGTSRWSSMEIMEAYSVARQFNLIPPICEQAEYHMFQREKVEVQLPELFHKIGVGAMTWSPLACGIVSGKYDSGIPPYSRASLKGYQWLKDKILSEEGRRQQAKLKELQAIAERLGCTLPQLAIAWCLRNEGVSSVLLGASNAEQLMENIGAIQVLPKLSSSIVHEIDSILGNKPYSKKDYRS
The target is the same in test [6]. Kind of test: KvBeta positive modulators, primary screen, biochemical, NADPH fluorescence (AID 623;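 active = NADPH fluorescence slope more negative than the mean of all samples by about 3 SD, 99.7% confidence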;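 also: fluorescence intensity change per second fitted from 20 to 320 s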). Particulars: Recombinant KvBeta, NADPH fluorescence decrease slope, 10 min; at 10 µM; stronger effect = lower value.
Test [7] deals with Muscarinic acetylcholine receptor M4 (Homo sapiens) (UniProt P08173). Kind of test: compounds altering M4/GIRK thallium flux, either direction, primary screen, M4 allosteric agonist project, cell-based, HEK293 M4/GIRK, BTC-AM (AID 625;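 active = fluorescence slope after compound addition differing from the mean of all tested samples at 99.7% confidence, mostly higher but some lower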;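 also: thallium influx through GIRK channels coupled to M4 in HEK293 cells with BTC-AM dye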). Particulars: at 10 µM, actives lie on both sides. In a few lines:
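assay system = HEK293 cells with M4 receptor and GIRK channels | medium = pH 7.3 thallium assay buffer | doses = 10 µM final, single point | timing = cells overnight at 37 °C, BTC-AM loading 1 h, reads 2 min total | signal = BTC-AM fluorescence, 1 Hz kinetic reads | read-out = post-addition slope, 15–24 s, of baseline-normalized fluorescence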

A short description of test [8]: inhibitors of larval lipid processing in zebrafish, primary screen, whole organism, PED6 fluorescence, gall bladder and intestine (AID 686;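 active = a full or partial loss of lipid-probe fluorescence in the fish gall bladder, intestine or both, judged by eye; inactive = no fluorescence loss, or compound toxic to the fish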;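 also: larvae 5 to 7 days old with five fish per well; signal comes from phospholipase A2 cleavage of quenched PED6 carried via bile; overnight exposure to compound and PED6 before scoring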). Particulars: Zebrafish larvae PED6 lipid processing, fluorescence scoring; screened at 20 µM (by protocol). The procedure, abridged: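 Also added: quenched phospholipase substrate PED6, 100 nM final, ingested by larvae; System: zebrafish larvae, 5-7 d; Quantity: 5 larvae per well; Compound: 20 µM single dose; Schedule: overnight compound and PED6 incubation; Read-out: visual per-well fluorescence inhibition score; Measured by: By-eye fluorescence microscopy; Medium: E3.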

Test [9] is described as follows: inhibitors of Chlamydomonas gravitaxis, primary screen, whole organism, Chlamydomonas reinhardtii, WT vs cilia-less mutant, absorbance, 96-well (AID 463189;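 active = inhibition at or above 50% relative to wild type and mutant plate controls; inactive = inhibition below 50%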;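 also: 0% = wild type cc124 cells in DMSO and 100% = ciliumless bld1 mutant cells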). Particulars: OD600 absorbance, 2 days, at 10 µM, stronger effect = higher value.
The mark [10] stands for this setting: measured here: cell density z-score.
[11] abbreviates: measured here: nuclear c-Myc green intensity z-score.
[12] abbreviates: measured here: nuclear pErk red intensity z-score, stronger effect = higher value.

Active and inactive are the calls of the source.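 The calls were made as follows, unless noted: active = visually confirmed hit in the image check and inhibition above 20%; inconclusive = visually confirmed hit but inhibition not above 20%; inactive = no visual hit in the image check.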

Muscarinic acetylcholine receptor M4 (Homo sapiens), sequence (P08173 whole entry, looked up): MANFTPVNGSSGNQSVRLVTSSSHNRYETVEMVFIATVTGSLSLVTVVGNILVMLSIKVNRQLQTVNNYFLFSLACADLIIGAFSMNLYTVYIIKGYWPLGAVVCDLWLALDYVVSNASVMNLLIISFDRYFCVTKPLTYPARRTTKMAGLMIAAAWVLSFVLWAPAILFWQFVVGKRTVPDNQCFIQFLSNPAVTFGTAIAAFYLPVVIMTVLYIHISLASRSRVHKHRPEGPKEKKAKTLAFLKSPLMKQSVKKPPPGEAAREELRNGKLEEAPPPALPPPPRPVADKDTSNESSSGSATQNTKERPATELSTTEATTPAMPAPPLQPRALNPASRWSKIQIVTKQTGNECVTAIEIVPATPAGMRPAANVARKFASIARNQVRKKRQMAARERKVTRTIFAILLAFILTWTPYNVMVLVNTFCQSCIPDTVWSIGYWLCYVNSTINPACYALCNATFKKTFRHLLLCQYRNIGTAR
Dual specificity protein phosphatase 6 (Homo sapiens), sequence (Q16828 whole entry, looked up): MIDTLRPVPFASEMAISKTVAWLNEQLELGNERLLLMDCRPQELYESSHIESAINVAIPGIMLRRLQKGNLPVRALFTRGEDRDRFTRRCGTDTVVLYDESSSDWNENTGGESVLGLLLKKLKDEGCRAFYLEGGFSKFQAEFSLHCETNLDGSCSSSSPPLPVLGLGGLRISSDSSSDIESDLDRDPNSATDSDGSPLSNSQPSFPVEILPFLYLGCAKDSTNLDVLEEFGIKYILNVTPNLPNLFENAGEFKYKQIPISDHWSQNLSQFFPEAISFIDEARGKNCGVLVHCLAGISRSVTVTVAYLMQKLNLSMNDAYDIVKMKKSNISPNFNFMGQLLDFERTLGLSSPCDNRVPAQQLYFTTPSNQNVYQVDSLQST

Take `O=C(NCc1ccco1)c1ccc(=O)[nH]n1`: the cell count in [1] is 578. Further, the inhibition in [1] is 3.8% (inactive); in test [2] it was -71.8% (inactive); in test [4] it was 28.1% (inactive); in [9], 29.4% (inactive). This molecule also had a nuclei count in test [2] of 91.1%. The z-score in [3] (setting [10]) was 0.426; in test [3] (setting [11]) it was -0.894; in [3] (setting [12]) it was -1.39. Also, the fluorescence slope in test [5] is -0.539 (inactive); in test [7], 0.00665 (inactive). Also, the NADPH fluorescence slope in test [6] was -4.2e-05 (inactive). In addition, in test [8], the outcome was inactive.

For the molecule `O=C(O)C1[C@H]2C(=O)N(Cc3cccs3)C[C@]23C=C[C@H]1O3` (some centres undefined), the cell count in [1] was 598. In addition, the inhibition in [1] is -10.3% (inactive); in [2], -12.8% (inactive); in [4], 6.04% (inactive); in [9], -4.98% (inactive). In test [2], this molecule registered a nuclei count of 189%. Moreover, the z-score was 0.152 in [3] (setting [10]), 1.12 in test [3] (setting [11]) and -0.313 in test [3] (setting [12]). Also, the values for the fluorescence slope in [5] and in [7] were -0.481 (inactive) and 0.00643 (inactive), respectively. Besides, in test [6], the NADPH fluorescence slope was -8e-05 (inactive). Besides, the molecule was classed as inactive in [8].

As for `COc1ccccc1C1/C(=C(/O)c2ccc(C)cc2)C(=O)C(=O)N1CCN1CCOCC1` (centres undefined), the cell count in test [1] was 652. For the same molecule, the inhibition was -11.9% (inactive) in test [1], -32.2% (inactive) in [2], -2.09% (inactive) in test [4] and 0.641% (inactive) in [9]. Further, the nuclei count in test [2] was found to be 133%. The values for the z-score in test [3] (setting [10]), in test [3] (setting [11]) and in [3] (setting [12]) were -0.486, -0.67 and 0.136, respectively. Also, the fluorescence slope was -0.506 (inactive) in test [5] and 0.0067 (inactive) in test [7]. For the same molecule, the NADPH fluorescence slope in [6] was -4e-05 (inactive). In addition, in test [8], the molecule was called inactive.

As to `CN1C(=O)C2(c3ccccc31)C1CCCC=C1C(C#N)=C(N)C2(C#N)C#N` (centres undefined), the cell count in test [1] was determined as 391. Moreover, the inhibition in test [1] was -7% (inactive); in test [2], -160% (inactive); in test [4], 29.4% (inactive); in test [9] it was 4.14% (inactive). Moreover, in test [2], the nuclei count was 143%. In addition, the z-score in test [3] (setting [10]) was -0.865; in test [3] (setting [11]) it was 0.905; in test [3] (setting [12]), -0.897. For the same molecule, the fluorescence slope is -0.472 (inactive) in [5] and 0.00434 (inactive) in [7]. Also, in test [6], the NADPH fluorescence slope was -1.9e-05 (inactive). In test [8], the call was inactive.

As for `CCCn1nc(Oc2nc(SC)nc(N(C)C)n2)ccc1=O`, the cell count in test [1] amounted to 340. The inhibition in test [1] was -6.1% (inactive); in [2], -38% (inactive); in test [4], 16.1% (inactive); in test [9], -11.7% (inactive). Also, in [2], the nuclei count worked out at 91.9%. Moreover, the z-score in [3] (setting [10]) is 1.7; in test [3] (setting [11]), -0.0746; in test [3] (setting [12]), -1.32. Besides, the fluorescence slope in test [5] is -0.491 (inactive); in test [7], 0.00516 (inactive). For the same molecule, the NADPH fluorescence slope in [6] was 3.6e-05 (inactive). Moreover, the result in [8] was inactive.

As for `CCCCSc1nc(N)c(C#N)c(-c2cccs2)c1C#N`, in test [1], the cell count stood at 652. Also, the inhibition in test [1] is -3.4% (inactive); in test [2], -1.9% (inactive); in test [4], -4.7% (inactive); in test [9], -8.35% (inactive). The molecule also gave a nuclei count in test [2] of 141%. In addition, the z-score is 1.43 in test [3] (setting [10]), 0.907 in test [3] (setting [11]) and -0.946 in test [3] (setting [12]). Also, the fluorescence slope in test [5] was -0.432 (inactive); in test [7] it was 0.00886 (inactive). In [6], the NADPH fluorescence slope is -1.7e-05 (inactive). Further, the call in test [8] was inactive.

On to `Cc1cc2c(c(=O)o1)C(CC(C)C)C(C#N)=C(N)O2` (centres undefined), for which the cell count in [1] is 703. The inhibition was 2% (inactive) in test [1], -144% (inactive) in test [2], -1.12% (inactive) in [4] and 3.4% (inactive) in [9]. Also, the nuclei count in test [2] amounted to 167%. The z-score in [3] (setting [10]) is -0.228; in [3] (setting [11]), -0.296; in [3] (setting [12]) it was -0.119. The fluorescence slope in [5] was -0.436 (inactive); in test [7], 0.00457 (inactive). In addition, the NADPH fluorescence slope in test [6] is -5.8e-05 (inactive). In addition, the result in test [8] was inactive.

Turning to `O=C(c1ccc(=O)oc1)N1CCN(C(c2ccccc2)c2ccccc2)CC1`, the cell count in [1] amounted to 630. For the same molecule, the inhibition in test [1] is -3.2% (inactive); in test [2] it was -22.1% (inactive); in [4] it was -3.95% (inactive); in test [9], 4.32% (inactive). Besides, the nuclei count in test [2] is 168%. Also, the values for the z-score in test [3] (setting [10]), in [3] (setting [11]) and in [3] (setting [12]) were -0.99, 0.461 and 1.67, respectively. Besides, the fluorescence slope in [5] is -0.474 (inactive); in test [7], 0.00524 (inactive). In test [6], the NADPH fluorescence slope is -7.6e-05 (inactive). Also, the outcome in [8] was inactive.

Take `N#Cc1c(N2CCCCC2)nc(N2CCCCC2)c2c1CCN(Cc1ccccc1)C2`: the cell count in [1] is 606. Further, the inhibition in test [1] was -3.7% (inactive); in test [2], -146% (inactive); in test [4], -4.59% (inactive); in test [9] it was 4.47% (inactive). Further, in test [2], the nuclei count amounted to 154%. Besides, the results for the z-score in [3] (setting [10]), in test [3] (setting [11]) and in [3] (setting [12]) were 0.785, -0.814 and 0.622, respectively. The fluorescence slope in test [5] was -0.431 (inactive); in test [7], 0.0046 (inactive). In addition, the NADPH fluorescence slope in test [6] was -9.2e-05 (inactive). Moreover, in test [8], the molecule was called inactive.

Turning to `Cc1nc(=O)c(-c2ccccc2)c(C)n1-c1ccc(S(N)(=O)=O)cc1`, in test [1], the cell count is 568. Besides, the inhibition in [1] was -4.9% (inactive); in test [2], -74.8% (inactive); in test [4] it was 7.93% (inactive); in test [9], -8.67% (inactive). The molecule further registered a nuclei count in [2] of 154%. Further, the z-score in [3] (setting [10]) is 0.3; in test [3] (setting [11]) it was 0.245; in test [3] (setting [12]), 1.29. The fluorescence slope in test [5] is -0.406 (inactive); in test [7] it was 0.00537 (inactive). Also, in test [6], the NADPH fluorescence slope was -4.5e-05 (inactive). In test [8], the result was inactive.

As to `CCCCCOC(=O)C(C)c1c(C)[nH]c(=S)[nH]c1=O` (centres undefined), in test [1], the cell count was 628. Also, the inhibition was -1.4% (inactive) in test [1], -25.9% (inactive) in test [2], 1.04% (inactive) in [4] and -3.91% (inactive) in test [9]. The molecule further gave a nuclei count in test [2] of 158%. For the same molecule, the z-score is -0.614 in test [3] (setting [10]), -0.028 in test [3] (setting [11]) and 2.51 in test [3] (setting [12]). The fluorescence slope in [5] is -0.47 (inactive); in [7] it was 0.00582 (inactive). For the same molecule, the NADPH fluorescence slope in test [6] is -8.1e-05 (inactive). Further, in test [8], the call was inactive.

As for `Cc1ccc(S(=O)(=O)N(CC(O)CN2CCOCC2)c2cc(Cl)ccc2Cl)cc1` (centres undefined), the cell count in test [1] is 597. Besides, the inhibition in [1] is -2.7% (inactive); in [2] it was -35% (inactive); in test [4] it was 7.42% (inactive); in test [9] it was -2.19% (inactive). The same molecule had a nuclei count in [2] of 112%. The z-score in test [3] (setting [10]) was -0.865; in [3] (setting [11]) it was 1.14; in test [3] (setting [12]) it was 0.263. In addition, the fluorescence slope in test [5] was -0.403 (inactive); in [7] it was 0.00509 (inactive). The NADPH fluorescence slope in [6] was -2.9e-05 (inactive). Moreover, the molecule was classed as inactive in [8].

Consider `CCOC(=O)C1CCCN(c2nc3ccccc3nc2C(C#N)C(=O)OC(C)COC)C1` (centres undefined), for which, in test [1], the cell count came to 683. The inhibition was -5.4% (inactive) in [1], -63% (inactive) in [2], -5.81% (inactive) in test [4] and 23.6% (inactive) in [9]. Also, the nuclei count in [2] came out at 204%. For the same molecule, the z-score in test [3] (setting [10]) was -1; in test [3] (setting [11]), 0.049; in test [3] (setting [12]) it was 0.811. In addition, the fluorescence slope in [5] was -0.495 (inactive); in test [7] it was 0.00181 (inactive). For the same molecule, in test [6], the NADPH fluorescence slope is -0.000103 (inactive). The outcome in test [8] was inactive.
